Results: the EternaBench riboswitch data

Test system: MS2 coat protein
Experiment: apparent Kd, MS2 coat protein; higher = weaker binding; RNA-MaP array; FMN 200 µM where present
Summary of the method: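 SNAP-549-labelled MS2 coat protein, doubled from 0.7 or 1.5 nM to 3 µM, was titrated over designs transcribed by stalled E. coli RNA polymerase on Illumina sequencing-chip clusters. Titrations were run without and then with constant ligand in 100 mM Tris-HCl pH 7.5, 80 mM KCl, 4 mM MgCl2, BSA, DTT, yeast tRNA and Tween-20. The apparent Kd is the median of filtered per-cluster fits to green signal normalised to red-channel RNA signal and control-cluster median Fmax.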

[1] = designed as: ON switch for flavin mononucleotide, no ligand
[2] = ligand present: flavin mononucleotide, designed as: ON switch for flavin mononucleotide
[3] = designed as: OFF switch for flavin mononucleotide, no ligand
[4] = ligand present: flavin mononucleotide, designed as: OFF switch for flavin mononucleotide

Sequence	apparent Kd [1]	apparent Kd [2]	apparent Kd [3]	apparent Kd [4]
UUUGCAUUCCGAGGAUAUUCAUUUAAUGACUUCACAUGAGGAUCACCCAUGUGGCGCUUGCGCCGGGAGAAGGCGGUUUGCUUU	25.6 nM	24.1 nM		
UUUGGGUGGCUGGAGGAUAUUCGAGUGGUUACAUGAGGAUCACCCAUGUGUCGCGCGGUACACGAGGAGAAGGCUGGCGGCCGUU	50.8 nM	22.4 nM		
UUUGUAAUGUCAGGAUAUAUAAUAAGUCAUACAGUAGAAGGGAUAAUAAUACUCAUGUACAUGAGGAUCACCCAUGUUAAAUAU	98.8 nM	52.4 nM		
UUUGUCAUCGAGAAGGCCUCAACAUGAGGAUCACCCAUGUUGUAAUAUGGGAGGAUAUCGAUGAUACAGCUACGUUUCGUAAAA	20 nM	5.58 nM		
UUUGUUGUUGUGAGGAUAUCGUAGUUAUUUUGUAACGAGAAGGCACAUGAGGAUCACCCAUGUUUUUUGAUGGU			22.7 nM	90 nM
UUUUAACAUGAGGAUCACCCAUGUCGUUCAAAUCAAGGAUAUCAGGCGUGUGCACACGCCUGAGAAGGUGAAUCUC	135 nM	320 nM		
UUUUAACAUGAGGAUCACCCAUGUGAGGAUAUCGAAAUUUAUAUUAAUAUUAAUAUUACGAGAAGGCACAUUUU			77.8 nM	101 nM
UUUUAACAUGAGGAUCACCCAUGUGAGGAUAUCGAAAUUUAUAUUAAUAUUAUUUAAUCGAGAAGGCACAUUUU			110 nM	118 nM
UUUUAACAUGAGGAUCACCCAUGUGAGGAUAUCGAAAUUUAUAUUAAUAUUUAUAUUACGAGAAGGCACAUUUU			81.6 nM	82.4 nM
UUUUAACAUGAGGAUCACCCAUGUGAGGAUAUCGAAAUUUAUAUUAAUAUUUUUAAUUCGAGAAGGCACAUUUU			116 nM	118 nM
UUUUAACAUGAGGAUCACCCAUGUGAGGAUAUCGAAAUUUAUAUUUAUAUUAAUAUUACGAGAAGGCACAUUUU			85.5 nM	118 nM
UUUUAACAUGAGGAUCACCCAUGUGAGGAUAUCGAAAUUUAUAUUUAUAUUAAUUAAUCGAGAAGGCACAUUUU			151 nM	156 nM
UUUUAACAUGAGGAUCACCCAUGUGAGGAUAUCGUUUUUUAUAUUAAUAUUAAUAAAACGAGAAGGCACAUUUU			137 nM	150 nM
UUUUACAUAGGAUAUAGUUUGUUGUACAUGAGGAUCACCCAUGUUUUUGUUUGUGCUUUUCUAGAAGGAUGUUUCU			29.2 nM	25.4 nM
UUUUACGCAGGAUAUACAUUUUUUUUAUUAUCCUCAUUAUUACAUGAGGAUCACCCAUGUAGAAGGGCGAUUUU			75.7 nM	99.7 nM
UUUUACGUAGGAUAUACAUUUUUUUUAUUAUUUUCAUUAUUACAUGAGGAUCACCCAUGUAGAAGGACGAUUUU			22.8 nM	22 nM
UUUUCACAUGAGGAUCACCCAUGUGAGGAUAUGGAGCGCGACCGCGCGGUCGCGUACACCAGAAGGCGCAUGAU			30.5 nM	36.6 nM
UUUUUACAUGAGGAUCACCCAUGUCAGGAUAUUCUUAUAUUUUAUUAUUUUAUUUUUUGAAGAAGGGACUAUUA			118 nM	70.5 nM
UUUUUAUUUAUAGGAUAUGGAAACAUGAGGAUCACCCAUGUAUGAUAAGAUAAAUUAUGAUGUGGCCAGAAGGAUAUUAUUUUU	31.3 nM	43.7 nM		
UUUUUAUUUGCAGGAUAUUGUUUUUUAUUACUUCAAGAAGGGCAUUACAUGAGGAUCACCCAUGUCAUCCUAUGGUUUACUAGU			10.6 nM	10.4 nM
UUUUUAUUUGUAGGAUAUGGAGACAUGAGGAUCACCCAUGUAUGAUAAGAUAAAUUAUGAUGUGGCCAGAAGGAUAUUAUUUUU	87.1 nM	119 nM		
UUUUUGUCAGGAUAUGAGUAGUAGAACAAUAGUACUACUACUCAGAAGGGACAUGAGGAUCACCCAUGUUCCUC			15.2 nM	54.1 nM
UUUUUGUCAGGAUAUGAUUAGAUCUACUUCGGUAGAUCUAAUCAGAAGGGACAUGAGGAUCACCCAUGUAGUUU			36.5 nM	141 nM
UUUUUGUGAGGAUAUCAGUAGUAGAACAAUAGUACUACUACUGAGAAGGCACAUGAGGAUCACCCAUGUUCUUC			29 nM	133 nM
UUUUUGUGAGGAUAUCAGUAGUAGAACAAUAGUACUACUACUGAGAAGGUACAUGAGGAUCACCCAUGUUCCUC			19.4 nM	23.7 nM
UUUUUGUGAGGAUAUUAGUAGUAAAUGAAUAAAAUUAUUACUGAGAAGGCACAUGAGGAUCACCCAUGUUCCUU			15.1 nM	71.8 nM
UUUUUUUGCUGAGGAUAUAGCGCGCGUUUUGCGCUAGAAGGCAGACAUGUGGUUCACCCAUGUACAUGAGGAUCACCCAUGUUA	552 nM	301 nM		
